Columns and labels:
h-15-LOX-1 = target: T1, h-15-LOX-1 (Homo sapiens, UniProt P16050); experiment: Michaelis-Menten / Lineweaver-Burk kinetics; assay type: biochemical
T1 sequence (P16050 1-662): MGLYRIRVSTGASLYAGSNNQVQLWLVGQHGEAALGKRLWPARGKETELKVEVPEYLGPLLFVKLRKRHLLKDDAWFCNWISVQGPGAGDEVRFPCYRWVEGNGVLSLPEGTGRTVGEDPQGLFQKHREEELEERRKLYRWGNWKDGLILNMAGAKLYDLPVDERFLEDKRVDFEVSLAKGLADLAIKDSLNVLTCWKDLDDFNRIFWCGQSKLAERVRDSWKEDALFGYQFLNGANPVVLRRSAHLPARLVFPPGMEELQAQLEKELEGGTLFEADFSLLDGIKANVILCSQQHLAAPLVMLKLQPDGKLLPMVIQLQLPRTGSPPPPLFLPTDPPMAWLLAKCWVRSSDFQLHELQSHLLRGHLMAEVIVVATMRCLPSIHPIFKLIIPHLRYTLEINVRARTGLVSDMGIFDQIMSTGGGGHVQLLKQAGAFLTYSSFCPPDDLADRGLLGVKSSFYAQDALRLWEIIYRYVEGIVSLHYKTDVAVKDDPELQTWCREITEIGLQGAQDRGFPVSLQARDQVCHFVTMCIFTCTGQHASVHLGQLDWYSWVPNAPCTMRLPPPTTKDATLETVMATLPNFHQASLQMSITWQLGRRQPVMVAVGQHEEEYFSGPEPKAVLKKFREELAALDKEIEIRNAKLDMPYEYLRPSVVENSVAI

purified 15‐LOX‐1 [1] = target: T2, purified 15‐LOX‐1 (Homo sapiens, UniProt P16050); experiment: MS-based proteomics of covalent modification; assay type: binding; conditions: adduct after preincubation with purified 15-LOX-1
T2 sequence (P16050 1-662): T1 sequence (P16050 1-662)

C. elegans = experiment: growth and imaging of BAM10-treated C. elegans; assay type: in vivo, Caenorhabditis elegans; conditions: 5 μM BAM10, competitor 50 μM, co-treated plates
[2] = test system: 15‐LOX‐1 in RAW 264.7 cells; experiment: cell-based competition assay; design: species or system murine; conditions: for competition with BAM10 labelling, 10-fold competitor: 5 μM BAM10, competitor 10-fold (50 μM); for competition with BAM10 labelling, equimolar competitor: 5 μM BAM10, equimolar concentration of competitor
soybean LOX = soybean LOX inhibition; assay type: biochemical; conditions: selectivity
purified 15‐LOX‐1 [3] = target: T2, purified 15‐LOX‐1; experiment: fluorescence labeling of recombinant purified 15-LOX-1; assay type: binding; conditions: applied prior to the probe BAM10
In short: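 Recombinant purified human 15‑LOX‑1 was incubated briefly with the fluorescent probe, then acetone‑precipitated, leaving excess probe in the supernatant; fluorescence of the labelled protein was read. For the dot‑blot, enzyme with or without pre‑incubation with a reference inhibitor was probe‑treated; controls lacked enzyme. Duplicates (n=2).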

RAW 264.7 cells = experiment: imaging-based cell permeability and retention assay; design: species or system murine; conditions: live RAW 264.7 cells, timeframe of the experiment
In short: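 Live RAW 264.7 cells were treated in situ on the confocal microscope with the fluorescein‑tagged probe at room temperature. Images were recorded immediately and continuously to follow cellular uptake over time.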

| SMILES | competition with BAM10 fluorescence in the pharynx (C. elegans) | competition with BAM10 labelling, 10-fold competitor [2] | competition with BAM10 labelling, equimolar competitor [2] | other results |
| --- | --- | --- | --- | --- |
| CC#CCC#CCCCC=O [BAM1] | – | – | – | type of inhibition (Lineweaver–Burk plots) (h-15-LOX-1): noncompetitive inhibition |
| CC#CCC#CCCCC=NNc1ccccc1 [BAM3] | reduced BAM10 fluorescence intensity | reduction of BAM10 fluorescence intensity | not significant | mass increase of tryptic peptide [YTLEINVRAR] (amino acids 395–404) (purified 15‐LOX‐1 [1]): 230 Da; difference in inhibitory potency in favor of human 15-LOX-1 over soybean LOX (soybean LOX): 4 fold |
| CCCCNC(=O)c1cc(-c2ccccc2)sc1N [ThioLox, reference compound] | reduced BAM10 fluorescence intensity | decreased almost to background levels | not significant | effect on BAM10 labeling of the enzyme (dot-blot) (purified 15‐LOX‐1 [3]): reduced labeling of the enzyme |
| O=C1OC2(c3ccc(O)cc3Oc3cc(O)ccc32)c2ccccc21 [fluorescein] | – | – | – | cell permeability (RAW 264.7 cells): impermeable |

— PMC11795718 (Angewandte Chemie (International Ed. in English), 2024)
